# High-throughput results (PubChem BioAssay)
# Rows were chosen to be rich in hits. Some 1.5% of all compounds tested hit in one or more screens of this group.
# S1P4 ag – agonists of human S1P4 receptor; O95977; S1P4-expressing cell line, agonist reporter assay; activation, % at 4.98 µM; 0.35% of 220,000 active; AID 1509; in the data active = activation above about 11%;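 note: 0% = DMSO vehicle and 100% = reference agonist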
# Target sequence (O95977 whole entry, looked up): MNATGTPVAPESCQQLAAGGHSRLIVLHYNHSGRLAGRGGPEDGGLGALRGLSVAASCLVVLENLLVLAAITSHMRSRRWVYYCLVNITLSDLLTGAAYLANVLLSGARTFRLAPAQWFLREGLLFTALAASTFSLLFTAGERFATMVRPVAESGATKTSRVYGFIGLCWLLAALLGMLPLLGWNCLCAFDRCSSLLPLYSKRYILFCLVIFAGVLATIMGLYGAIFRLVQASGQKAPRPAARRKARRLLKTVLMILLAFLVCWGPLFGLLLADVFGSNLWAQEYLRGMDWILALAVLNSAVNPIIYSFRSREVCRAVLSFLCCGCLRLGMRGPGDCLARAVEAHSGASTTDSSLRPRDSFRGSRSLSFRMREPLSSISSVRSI
# Tb hexokinase – blocks Trypanosoma brucei hexokinase 1 activity; inhibition, % at 10 µM; 0.11% of 220,000 active; recombinant TbHK1, G6PDH-coupled NADH A340;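 active = inhibition of 50% or more in the single-dose primary screen; inactive = inhibition below 50%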
# TNF necrop inh – blocks TNF-alpha induced death of Jurkat FADD-/- cells; Jurkat FADD-/- TNF necroptosis rescue, ATP luminescence, 24 h; 0 = TNF only, 100 = no-TNF cells; AID 463075; 0.068% of 220,000 active; activation (protection from cell death), % at 10 µM;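 active = activation, meaning protection from cell death, of at least 50% relative to plate controls; inactive = activation below 50%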;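 note: necroptosis triggered by 40 ng/mL TNF-alpha added together with compound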
# S1P4 antag – antagonists of human S1P4 receptor | S1P4-expressing cells, antagonist mode, reporter read-out | 0.26% of 220,000 active | inhibition, % at 4.98 µM | O95977; in the data active = inhibition above about 29%;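 note: 0% = wells stimulated with agonist and 100% = vehicle wells without agonist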
# zVAD death inh – blocks zVAD induced death of L929 cells; L929 zVAD necroptosis rescue, ATP luminescence, 24 h; with zVAD 60 µM; viability rescue, % at 10 µM; 0.38% of 220,000 active;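 active = activation, scaled between plate controls, above about 75%, limit read from the data; inactive = activation under that limit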;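 note: 0% = zVAD with DMSO and 100% = DMSO alone without zVAD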
# Dynein transport – dynein cargo transport inhibition; 3617.4 mouse cells, GR-EGFP nuclear translocation imaging; test concentration mostly 20 µM; stimulated with dexamethasone, 1 µM; active compounds read low; z-score, hits read low; 0.47% of 220,000 active;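 active = plate z-score of nuclear minus cytoplasmic receptor signal below a set negative limit, without overly bright fluorescence or cell loss, cut at about -3.5 in these data, passing the limit was not always enough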;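 note: z-score of nuclear minus cytoplasmic ring GR-EGFP intensity difference per well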
#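 Buffer or medium: tet-free, stripped-serum medium; reagent: dexamethasone at 1.0 µM final, 30 min; incubation: 48 h induction, 1 h compound, 30 min dex at 37 °C; measured by: formaldehyde fixation, Hoechst nuclear stain, 10x automated fluorescence imaging; read-out: nuclear-to-cytoplasmic GR-EGFP distribution per well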
# zVAD necrop conf – confirmed blocker of zVAD induced death in L929 cells | activation (protection from necroptosis), % at 10 µM | 16% of 760 active | L929 zVAD-induced necroptosis rescue, ATP luminescence, 24 h | shares compounds with zVAD death inh;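 active = mean protection from necroptosis of at least 50% over duplicate tests; inactive = mean protection below 50%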;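 note: 0% = cells with zVAD alone and 100% = vehicle cells without zVAD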
# Dynein inh conf – dynein cargo transport inhibition, confirmation; shares compounds with Dynein transport; 3617.4 GR-EGFP nuclear translocation imaging, dexamethasone-induced; calls only at 20 µM; 69% of 1,000 active;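 active = inhibition of receptor movement into the nucleus at or above a set limit in both runs, with normal cell brightness and cell count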;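 note: dexamethasone at 1 µM final in well for 30 min; nuclear minus cytoplasmic GR-EGFP mean intensity difference in channel 2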
# S1P4 antag conf – confirmation of human S1P4 receptor antagonists; 71% of 520 active; inhibition, % at 4.98 µM; S1P4-expressing cell line, antagonist mode, reporter read-out; shares compounds with S1P4 antag; AID 1524; in the data active = inhibition above about 30%
# S1P1 antag – counter-screen for S1P4 antagonists: antagonists of human S1P1 | shares compounds with S1P4 antag | cell-based S1P1 antagonist counterscreen, inhibition | inhibition, % at 4.98 µM | 37% of 520 active | AID 1564; in the data active = inhibition above about 40%;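 note: receptor stimulated with S1P near its EC80; 0% = agonist stimulated wells and 100% = vehicle only wells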
# * = called active by the depositor; . = no result shown; + = active, no number.
SMILES,S1P4 ag,Tb hexokinase,TNF necrop inh,S1P4 antag,zVAD death inh,Dynein transport,others
CC(C)[C@]12O[C@H]1[C@@H]1O[C@]13[C@]1(O[C@H]1C[C@H]1C4=C(CC[C@@]13C)C(=O)OC4)[C@@H]2O,-1,.,.,107*,.,.,
C=C1C(=O)O[C@@H]2C[C@@H](C)[C@@H]3C=CC(=O)[C@@]3(C)[C@@H](OC(=O)CC(=O)O[C@H]3[C@@H]4C(=C)C(=O)O[C@@H]4C[C@@H](C)[C@@H]4C=CC(=O)[C@]43C)[C@H]12,.,-3,-21,.,42,-4*,
Cc1cc([N+](=O)[O-])c2ccccc2[n+]1[O-],-2,-14,-28,79*,81*,-4.5*,zVAD necrop conf=67*;Dynein inh conf=+;S1P4 antag conf=114*;S1P1 antag=112*
CCN1C(=O)/C(=C/c2ccc3c(c2)CCN3CCCCl)C(=O)NC1=S,1,10,-2,-9,1,-1.3,
O=C(N=Nc1c(O)[nH]c(=O)[nH]c1=O)C1COc2cc3ccccc3cc2O1 (centres undefined),1,-6,-1,-21,9,-0.79,
O=C1NC(=O)N(CCc2ccc(F)cc2)C(=O)/C1=C\C=C\c1ccccc1,1,-13,-11,-15,11,-4.1*,Dynein inh conf=+
CSCc1nnc2n1-c1ccc(Cl)cc1C(c1ccccc1)=NC2,-2,33,0,3,0,-0.22,
C=C1C(=O)O[C@@H]2C[C@@H](C)[C@@H]3C4OC4C(=O)[C@@]3(C)[C@@H](O)[C@H]12 (some centres undefined),.,-7,35,.,67,-3.8*,
CN(C)c1ccc(/C=C2/C(=O)NC(=O)N(CCc3ccc(F)cc3)C2=O)cc1,-1,-8,0,-15,1,-0.54,
O=C(O)CN1C(=O)CN=C(c2ccccn2)c2cc(Cl)ccc21,2,-10,1,-4,2,0.22,
C=C1C(=O)O[C@H]2[C@H]1[C@H](OC(=O)CC(=O)O[C@@H]1C[C@@H](C)[C@@H]3C=CC(=O)[C@@]3(C)[C@H]3OC(=O)C(=C)[C@H]13)C[C@@H](C)[C@H]1C=CC(=O)[C@]12C,.,-16,3,.,0,-3.3,
CC12CN3CCN(C1)CC(C)(C3)C2=NN,0,-6,2,-7,0,-0.38,
Cc1nc2c(=O)n(C)c(=O)nc-2n(C)n1,2,14,-17,97*,-1,-0.74,
C[C@H]1CCC[C@@H](O)CCC/C=C/c2cc(O)cc(O)c2C(=O)O1,1,-3,13,-11,79*,-1.2,zVAD necrop conf=1
CN(C)c1ccc(/C=C/C=C2/C(=O)NC(=O)N(c3ccccc3)C2=O)cc1,0,3,-11,3,-2,-0.27,
C=CCN1C(=O)NC(=O)/C(=C/C=C/c2ccccc2)C1=O,1,5,-10,6,0,-4.9*,Dynein inh conf=+
O=c1[nH]c(O)c(/C=C2/C=CC(c3cc(Cl)ccc3Cl)=N2)c(=O)[nH]1,1,17,-15,-6,1,3.2,
CCN1C(=O)/C(=C\c2ccc([N+](=O)[O-])s2)C(=O)NC1=S,0,-3,-6,2,-2,-4.7*,
CCOP(=O)(OCC)C(O)c1ccc(OC)cc1 (centres undefined),-2,-1,1,9,3,-0.019,
CC(=O)N1N=C2C3CCN(CC3)C2C1c1ccc(Br)cc1 (centres undefined),-2,-16,2,-6,0,-0.13,
c1ccc(-c2[nH]c[n+](CC3CO3)c2-c2ccccc2)cc1 (centres undefined),-2,69*,0,-12,2,0.75,
